Reference: ChEMBL document CHEMBL1127424, “7-azetidinylquinolones as antibacterial agents. 2. Synthesis and biological activity of 7-(2,3-disubstituted-1-azetidinyl)-4-oxoquinoline- and -1,8-naphthyridine-3-carboxylic acids. Properties and structure-activity relationships of quinolones with an azetidine moiety” (J Med Chem, 1994)
Converted amounts (≈) assume the structure as drawn.

Key:
[1] = Measured ionization constant (pKa); format: physicochemical; conditions: read-out: pKa1
Procedure, shortened: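 Spectrophotometric titration at 20 ± 1 °C, 0.1 M ionic strength, pH varied with H2SO4 or NaOH made up in the compound stock. Absorbance followed at compound-specific wavelengths chosen from 200–400 nm scans. pKa1 and pKa2 taken as the inflection points of the two-step absorbance vs pH curve.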

Bacillus cereus = assay: In vitro minimum inhibitory concentration for Bacillus cereus ATCC 11778; format: functional
Procedure, shortened: (§1)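 Serial 2-fold agar dilution in Mueller Hinton medium, run alongside a reference quinolone. Inoculum adjusted to 10⁸ cfu/mL; compound range 0.007–16 μg/mL.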

Bacillus subtilis = assay: In vitro minimum inhibitory concentration for Bacillus subtilis ATCC 6633; format: functional; procedure, shortened: as §1
Proteus vulgaris = assay: In vitro minimum inhibitory concentration for Proteus vulgaris ATCC 8427; format: functional; procedure, shortened: as §1
Klebsiella pneumoniae = assay: In vitro minimum inhibitory concentration to inhibit Klebsiella pneumoniae ATCC 10031; format: functional; procedure, shortened: as §1
Staphylococcus aureus = assay: In vitro minimum inhibitory concentration for Staphylococcus aureus ATCC 25178; format: functional; procedure, shortened: as §1
[2] = HPLC capacity factor (k'); format: ADME
Procedure, shortened: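 Ion-pair reversed-phase HPLC on ODS-2 (10 μm) at 45 °C. Mobile phase: 10 mM sodium heptanesulfonate plus 50 mM KH2PO4 (pH 3.5)–methanol 45:55, 1 mL/min. Samples at 100 μg/mL in DMF, injected in duplicate, UV 280 nm. k' = (tR − t0)/t0.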

Pseudomonas aeruginosa = assay: In vitro minimum inhibitory concentration for Pseudomonas aeruginosa ATCC 10145; format: functional; procedure, shortened: as §1
Enterococcus faecalis = assay: In vitro minimum inhibitory concentration for Streptococcus faecalis ATCC 10541; format: functional; procedure, shortened: as §1
Escherichia coli = assay: In vitro minimum inhibitory concentration for Escherichia coli ATCC 10799; format: functional; procedure, shortened: as §1
Enterobacter cloacae = assay: In vitro minimum inhibitory concentration for Enterobacter cloacae ATCC 23355; format: functional
Morganella morganii = assay: In vitro minimum inhibitory concentration for Morganella morganii ATCC 8019; format: functional; procedure, shortened: as §1
[3] = AUC (0-4 hr) ug/ml/h; format: ADME, cell-free; design: time < 4 hr; concentration or dose not given beside the values; conditions: plasma
Procedure, shortened: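 Mice dosed once orally at 50 mg/kg; blood taken from groups of six mice at 0.5, 1, 2 and 4 h. Serum drug assayed by disk agar diffusion bioassay (Bacillus subtilis ATCC 6633 on Seed Agar, 37 °C, 18 h), giving total activity.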

[4] = test system: Staphylococcus epidermidis; assay: In vitro minimum inhibitory concentration for Staphylococcus epidermidis ATCC 155-1; format: functional; procedure, shortened: as §1
[5] = Solubility (buffer pH 7.4); format: physicochemical; conditions: read-out: S
Procedure, shortened: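 Excess solid shaken in 0.05 M phosphate buffer pH 7.4 for 24 h at 25 °C. Suspension filtered through 0.22 μm, discarding the first portion. Filtrate diluted in 0.1 N HCl or 0.1 N NaOH and read by UV at the compound's absorbance maximum.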

Mus musculus [6] = assay: Evaluation of efficacy on systemic infections Staphylococcus aureus HS-93, after oral administration in mice; format: functional
Procedure, shortened: (§2)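 Single oral dose given immediately after infection, one of four doses per group, chosen from in vitro activity. Survival scored after one week. ED50 (total mg/kg protecting 50%) interpolated from survival rates.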

Mus musculus [7] = assay: Evaluation of efficacy on systemic infections Pseudomonas aeruginosa HS-116, after oral administration in mice; format: functional; procedure, shortened: as §2
Mus musculus [8] = assay: Evaluation of efficacy on systemic infections Escherichia coli HM-42, after oral administration in mice; format: functional; procedure, shortened: as §2

SMILES | pKa [1] | MIC (Bacillus cereus) | MIC (Bacillus subtilis) | MIC (Proteus vulgaris) | MIC (Klebsiella pneumoniae) | MIC (Staphylococcus aureus) | Log k' [2] | MIC (Pseudomonas aeruginosa) | MIC (Enterococcus faecalis) | MIC (Escherichia coli) | MIC (Enterobacter cloacae) | MIC (Morganella morganii) | AUC [3] | MIC [4] | solubility [5] | ED50 (Mus musculus [6]) | ED50 (Mus musculus [7]) | ED50 (Mus musculus [8])
CC[N+](C)(C)C1CN(c2cc3c(cc2F)c(=O)c(C(=O)O)cn3C2CC2)C1 | 6.46 | – | – | – | – | – | – | – | – | – | – | – | – | – | – | – | – | –
C[C@H]1N(c2cc3c(cc2F)c(=O)c(C(=O)O)cn3C2CC2)C[C@]1(C)N | – | 0.25 mg/L (≈ 0.724 µM) | 0.015 mg/L (≈ 0.0434 µM) | 0.25 mg/L (≈ 0.724 µM) | 0.03 mg/L (≈ 0.0869 µM) | 0.25 mg/L (≈ 0.724 µM) | 0.1421 | 2 mg/L (≈ 5.79 µM) | 2 mg/L (≈ 5.79 µM) | 0.06 mg/L (≈ 0.174 µM) | 0.015 mg/L (≈ 0.0434 µM) | 0.06 mg/L (≈ 0.174 µM) | 3.8 µg·h/mL | 0.12 mg/L (≈ 0.347 µM) | 0.0013 mg/mL (≈ 3.76 µM) | – | – | –
C[C@H]1[C@H](N)CN1c1cc2c(cc1F)c(=O)c1c(=O)[nH]sc1n2C1CC1 | – | 0.06 mg/L (≈ 0.166 µM) | 0.015 mg/L (≈ 0.0416 µM) | 0.12 mg/L (≈ 0.333 µM) | 0.015 mg/L (≈ 0.0416 µM) | 0.06 mg/L (≈ 0.166 µM) | 0.065 | 0.25 mg/L (≈ 0.694 µM) | 0.25 mg/L (≈ 0.694 µM) | 0.03 mg/L (≈ 0.0832 µM) | 0.015 mg/L (≈ 0.0416 µM) | 0.03 mg/L (≈ 0.0832 µM) | 16.2 µg·h/mL | 0.03 mg/L (≈ 0.0832 µM) | – | – | – | –
C[C@H]1[C@H](N)CN1c1c(F)cc2c(=O)c(C(=O)O)cn(-c3ccc(F)cc3)c2c1Cl | – | 0.03 mg/L (≈ 0.0715 µM) | 0.03 mg/L (≈ 0.0715 µM) | 0.25 mg/L (≈ 0.596 µM) | 0.03 mg/L (≈ 0.0715 µM) | 0.03 mg/L (≈ 0.0715 µM) | 0.2581 | 0.25 mg/L (≈ 0.596 µM) | 0.25 mg/L (≈ 0.596 µM) | 0.06 mg/L (≈ 0.143 µM) | 0.06 mg/L (≈ 0.143 µM) | 0.06 mg/L (≈ 0.143 µM) | – | 0.06 mg/L (≈ 0.143 µM) | – | 1.3 mg/kg | 37.9 mg/kg | 3.6 mg/kg
C[C@H]1[C@H](N)CN1c1nc2c(cc1F)c(=O)c(C(=O)O)cn2C(C)(C)C | – | 0.12 mg/L (≈ 0.344 µM) | 0.015 mg/L (≈ 0.0431 µM) | 0.25 mg/L (≈ 0.718 µM) | 0.015 mg/L (≈ 0.0431 µM) | 0.12 mg/L (≈ 0.344 µM) | 0.1644 | 2 mg/L (≈ 5.74 µM) | 1 mg/L (≈ 2.87 µM) | 0.06 mg/L (≈ 0.172 µM) | 0.06 mg/L (≈ 0.172 µM) | 0.12 mg/L (≈ 0.344 µM) | 16.5 µg·h/mL | 0.12 mg/L (≈ 0.344 µM) | – | – | – | –
CCNC[C@H]1CN(c2c(F)cc3c(=O)c(C(=O)O)cn(C4CC4)c3c2F)[C@@H]1C | – | 0.25 mg/L (≈ 0.639 µM) | 0.12 mg/L (≈ 0.307 µM) | 0.5 mg/L (≈ 1.28 µM) | 0.06 mg/L (≈ 0.153 µM) | 0.25 mg/L (≈ 0.639 µM) | 0.025 | 4 mg/L (≈ 10.2 µM) | 2 mg/L (≈ 5.11 µM) | 0.25 mg/L (≈ 0.639 µM) | 1 mg/L (≈ 2.55 µM) | 0.5 mg/L (≈ 1.28 µM) | 11.8 µg·h/mL | 0.25 mg/L (≈ 0.639 µM) | – | 37.5 mg/kg | 61 mg/kg | 4.7 mg/kg
CC1([N+](C)(C)C)CN(c2c(F)cc3c(=O)c(C(=O)O)cn(C4CC4)c3c2F)C1 | 6.03 | – | – | – | – | – | – | – | – | – | – | – | – | – | – | – | – | –
C[C@H]1[C@H](N)CN1c1c(F)cc2c(=O)c(C(=O)O)cn3c2c1SCC3 | – | 1 mg/L (≈ 2.86 µM) | 0.25 mg/L (≈ 0.716 µM) | 1 mg/L (≈ 2.86 µM) | 0.25 mg/L (≈ 0.716 µM) | 1 mg/L (≈ 2.86 µM) | -0.1195 | 2 mg/L (≈ 5.72 µM) | 8 mg/L (≈ 22.9 µM) | 0.5 mg/L (≈ 1.43 µM) | 0.25 mg/L (≈ 0.716 µM) | 0.25 mg/L (≈ 0.716 µM) | – | 0.5 mg/L (≈ 1.43 µM) | – | – | – | –
Nc1c(F)c(N2CC(N)C2)c(F)c2c1c(=O)c(C(=O)O)cn2C1CC1 | 6.65 | – | – | – | – | – | -0.0505 | – | – | – | – | – | – | – | – | – | – | –
C[C@H]1N(c2c(F)cc3c(=O)c(C(=O)O)cn(C4CC4)c3c2F)C[C@]1(C)N | – | 0.25 mg/L (≈ 0.688 µM) | 0.06 mg/L (≈ 0.165 µM) | 0.5 mg/L (≈ 1.38 µM) | 0.03 mg/L (≈ 0.0826 µM) | 0.25 mg/L (≈ 0.688 µM) | 0.1312 | 2 mg/L (≈ 5.5 µM) | 1 mg/L (≈ 2.75 µM) | 0.12 mg/L (≈ 0.33 µM) | 0.06 mg/L (≈ 0.165 µM) | 0.12 mg/L (≈ 0.33 µM) | 20.6 µg·h/mL | 0.12 mg/L (≈ 0.33 µM) | 0.0033 mg/mL (≈ 9.08 µM) | – | – | –
NC1CN(c2cc3c(cc2F)c(=O)c(C(=O)O)cn3C2CC2)C1 | 6.49 | – | – | – | – | – | -0.0607 | – | – | – | – | – | – | – | – | – | – | –
CC[C@H]1[C@@H](N)CN1c1c(F)cc2c(=O)c(C(=O)O)cn(C3CC3)c2c1F | – | 0.12 mg/L (≈ 0.33 µM) | 0.015 mg/L (≈ 0.0413 µM) | 0.25 mg/L (≈ 0.688 µM) | 0.015 mg/L (≈ 0.0413 µM) | 0.12 mg/L (≈ 0.33 µM) | 0.1399 | 2 mg/L (≈ 5.5 µM) | 2 mg/L (≈ 5.5 µM) | 0.12 mg/L (≈ 0.33 µM) | 0.12 mg/L (≈ 0.33 µM) | 0.12 mg/L (≈ 0.33 µM) | 14.7 µg·h/mL | 0.12 mg/L (≈ 0.33 µM) | 0.0559 mg/mL (≈ 154 µM) | – | – | –
NC1CN(c2c(F)cc3c(=O)c(C(=O)O)cn(C4CC4)c3c2Cl)C1 | 5.96 | – | – | – | – | – | -0.0264 | – | – | – | – | – | – | – | – | – | – | –
CC[C@H]1[C@@H](N)CN1c1cc2c(cc1F)c(=O)c(C(=O)O)cn2C1CC1 | – | 0.25 mg/L (≈ 0.724 µM) | 0.015 mg/L (≈ 0.0434 µM) | 0.25 mg/L (≈ 0.724 µM) | 0.015 mg/L (≈ 0.0434 µM) | 0.25 mg/L (≈ 0.724 µM) | 0.1708 | 2 mg/L (≈ 5.79 µM) | 4 mg/L (≈ 11.6 µM) | 0.12 mg/L (≈ 0.347 µM) | 0.12 mg/L (≈ 0.347 µM) | 0.25 mg/L (≈ 0.724 µM) | 3.6 µg·h/mL | 0.25 mg/L (≈ 0.724 µM) | 0.0422 mg/mL (≈ 122 µM) | – | – | –
C[C@H]1[C@H](N)CN1c1nc2c(cc1F)c(=O)c(C(=O)O)cn2-c1ccc(F)cc1 | – | 0.25 mg/L (≈ 0.647 µM) | 0.06 mg/L (≈ 0.155 µM) | 2 mg/L (≈ 5.18 µM) | 0.06 mg/L (≈ 0.155 µM) | 0.25 mg/L (≈ 0.647 µM) | 0.0681 | 2 mg/L (≈ 5.18 µM) | 4 mg/L (≈ 10.4 µM) | 0.12 mg/L (≈ 0.311 µM) | 0.12 mg/L (≈ 0.311 µM) | 0.25 mg/L (≈ 0.647 µM) | – | 0.25 mg/L (≈ 0.647 µM) | – | 11.9 mg/kg | > 400 mg/kg | 3.1 mg/kg
